Active and inactive are the calls of the source. The rule behind the calls is not given here.

One test has as its target Histone deacetylase 5 (Homo sapiens, UniProt Q9UQL6). Description: Inhibition of recombinant HDAC5 (unknown origin) by homogeneous fluorescence release assay. The method, boiled down: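 Recombinant HDAC isoform panel (HDAC1−11), tested in 10-dose IC50 mode with 3-fold serial dilution starting from 50 μM solutions.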
In a further test the target is T1, Histone deacetylase 7 (Homo sapiens, UniProt Q8WUI4).
T1 sequence (Q8WUI4 whole entry): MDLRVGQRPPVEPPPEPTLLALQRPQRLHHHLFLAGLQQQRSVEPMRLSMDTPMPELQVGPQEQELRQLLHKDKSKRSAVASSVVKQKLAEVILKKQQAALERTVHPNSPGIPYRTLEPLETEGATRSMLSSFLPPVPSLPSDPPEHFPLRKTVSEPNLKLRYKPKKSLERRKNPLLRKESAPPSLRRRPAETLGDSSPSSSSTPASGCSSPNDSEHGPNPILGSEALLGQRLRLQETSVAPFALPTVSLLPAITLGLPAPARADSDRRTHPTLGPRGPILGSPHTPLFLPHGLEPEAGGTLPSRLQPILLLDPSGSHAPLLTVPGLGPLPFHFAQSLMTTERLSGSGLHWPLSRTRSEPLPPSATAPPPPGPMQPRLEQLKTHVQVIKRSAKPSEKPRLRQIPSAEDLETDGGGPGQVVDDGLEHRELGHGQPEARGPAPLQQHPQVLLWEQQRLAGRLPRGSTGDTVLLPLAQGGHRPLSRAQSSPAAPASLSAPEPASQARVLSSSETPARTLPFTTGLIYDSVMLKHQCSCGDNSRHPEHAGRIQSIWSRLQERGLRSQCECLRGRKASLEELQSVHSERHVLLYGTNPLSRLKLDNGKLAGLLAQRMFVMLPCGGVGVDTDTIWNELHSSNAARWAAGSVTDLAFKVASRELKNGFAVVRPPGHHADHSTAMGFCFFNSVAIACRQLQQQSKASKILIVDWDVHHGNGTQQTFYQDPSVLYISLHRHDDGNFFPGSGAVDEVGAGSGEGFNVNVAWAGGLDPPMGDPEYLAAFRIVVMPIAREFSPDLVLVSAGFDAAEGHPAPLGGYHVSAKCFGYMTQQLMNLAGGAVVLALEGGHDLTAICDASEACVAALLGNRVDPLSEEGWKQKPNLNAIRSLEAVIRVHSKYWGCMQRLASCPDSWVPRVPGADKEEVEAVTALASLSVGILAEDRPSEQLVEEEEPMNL
Description: Inhibition of recombinant HDAC7 (unknown origin) by homogeneous fluorescence release assay. Summed up:
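Isoform enzyme assay run in 10-dose IC50 mode. Compounds were serially diluted 3-fold starting from 50 μM solutions.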

Another test deals with HOS. Description: Antiproliferative activity against HOS cells after 24 to 72 hrs by […] dye exclusion assay. The class given is functional, cell-based. The note with it: Homo sapiens. Summed up: (§1)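 Sarcosphere-derived CSCs, dissociated to single cells, plated at 50000/well in complete IMDM for adhesion. After 24 h, exposed to 0.5, 1 and 2 μM. Viable cells counted by dye exclusion at 24, 48 and 72 h. Growth inhibition is expressed relative to DMSO-treated controls. Three experiments in duplicate.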

For another test, the system named is A204. Description: Antiproliferative activity against human A204 cells after 24 to 72 hrs by […] dye exclusion assay. The class given is functional, cell-based. Summed up: as §1
A further test concerns SK-ES1. In words: Antiproliferative activity against human SK-ES-1 cells after 24 to 72 hrs by […] dye exclusion assay. The class given is functional, cell-based. Summed up: as §1
For orientation: Formazan colour is commonly taken as a measure of viable cells.

Test [1] has as its target Histone deacetylase (Homo sapiens) (UniProt Q13547+O15379+Q9UBN7+Q92769+Q9UQL6+Q8WUI4+Q9BY41+Q96DB2+P56524+Q9UKV0+Q969S8). The note with it: MG-63, 0.5 to 2 uM.
Test [2] addresses T2, Polyamine deacetylase HDAC10 (Homo sapiens, UniProt Q969S8).
T2 sequence (Q969S8 whole entry): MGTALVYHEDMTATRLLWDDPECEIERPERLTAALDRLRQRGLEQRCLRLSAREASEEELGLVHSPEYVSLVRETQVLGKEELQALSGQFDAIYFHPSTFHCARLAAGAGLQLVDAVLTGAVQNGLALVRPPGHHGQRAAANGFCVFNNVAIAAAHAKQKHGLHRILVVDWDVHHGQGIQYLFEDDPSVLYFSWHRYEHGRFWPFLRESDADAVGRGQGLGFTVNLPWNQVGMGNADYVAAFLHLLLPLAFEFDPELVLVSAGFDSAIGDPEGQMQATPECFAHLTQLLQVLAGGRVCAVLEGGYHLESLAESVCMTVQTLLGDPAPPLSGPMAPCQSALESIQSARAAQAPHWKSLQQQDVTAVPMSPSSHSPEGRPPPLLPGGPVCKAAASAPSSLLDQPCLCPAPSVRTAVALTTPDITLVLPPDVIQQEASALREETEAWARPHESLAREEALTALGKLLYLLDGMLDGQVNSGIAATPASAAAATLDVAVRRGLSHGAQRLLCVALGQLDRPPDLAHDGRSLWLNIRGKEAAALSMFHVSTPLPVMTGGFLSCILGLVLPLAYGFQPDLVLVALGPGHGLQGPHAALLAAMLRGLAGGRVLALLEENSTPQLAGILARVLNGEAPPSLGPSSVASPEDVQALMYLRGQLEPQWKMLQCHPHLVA
In words: Inhibition of recombinant HDAC10 (unknown origin) by homogeneous fluorescence release assay.

Another test has as its system MG-63. Description: Induction of human MG63 cell differentiation assessed as increase in bone nodule formation at 0.025 to 0.5 uM after 14 days by Alizarin Red S staining-based spectrophotometric analysis relative to control. The class given is functional. Summed up: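 MG-63 sarcosphere-derived cells in mineralization medium (10 mM β-glycerophosphate, 10−8 M dexamethasone, ascorbic acid 2-phosphate) with continuous 0.025–0.5 μM exposure for 14 days. Fixed in 3.7% paraformaldehyde, then stained with 2% Alizarin Red S, pH 4.2, for 1 h. Dye eluted with 10% cetylpyridinium chloride and read at 570 nm. OD expressed relative to mineralization-medium control; triplicate.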

Histone deacetylase 5, sequence (Q9UQL6 whole entry, canonical isoform): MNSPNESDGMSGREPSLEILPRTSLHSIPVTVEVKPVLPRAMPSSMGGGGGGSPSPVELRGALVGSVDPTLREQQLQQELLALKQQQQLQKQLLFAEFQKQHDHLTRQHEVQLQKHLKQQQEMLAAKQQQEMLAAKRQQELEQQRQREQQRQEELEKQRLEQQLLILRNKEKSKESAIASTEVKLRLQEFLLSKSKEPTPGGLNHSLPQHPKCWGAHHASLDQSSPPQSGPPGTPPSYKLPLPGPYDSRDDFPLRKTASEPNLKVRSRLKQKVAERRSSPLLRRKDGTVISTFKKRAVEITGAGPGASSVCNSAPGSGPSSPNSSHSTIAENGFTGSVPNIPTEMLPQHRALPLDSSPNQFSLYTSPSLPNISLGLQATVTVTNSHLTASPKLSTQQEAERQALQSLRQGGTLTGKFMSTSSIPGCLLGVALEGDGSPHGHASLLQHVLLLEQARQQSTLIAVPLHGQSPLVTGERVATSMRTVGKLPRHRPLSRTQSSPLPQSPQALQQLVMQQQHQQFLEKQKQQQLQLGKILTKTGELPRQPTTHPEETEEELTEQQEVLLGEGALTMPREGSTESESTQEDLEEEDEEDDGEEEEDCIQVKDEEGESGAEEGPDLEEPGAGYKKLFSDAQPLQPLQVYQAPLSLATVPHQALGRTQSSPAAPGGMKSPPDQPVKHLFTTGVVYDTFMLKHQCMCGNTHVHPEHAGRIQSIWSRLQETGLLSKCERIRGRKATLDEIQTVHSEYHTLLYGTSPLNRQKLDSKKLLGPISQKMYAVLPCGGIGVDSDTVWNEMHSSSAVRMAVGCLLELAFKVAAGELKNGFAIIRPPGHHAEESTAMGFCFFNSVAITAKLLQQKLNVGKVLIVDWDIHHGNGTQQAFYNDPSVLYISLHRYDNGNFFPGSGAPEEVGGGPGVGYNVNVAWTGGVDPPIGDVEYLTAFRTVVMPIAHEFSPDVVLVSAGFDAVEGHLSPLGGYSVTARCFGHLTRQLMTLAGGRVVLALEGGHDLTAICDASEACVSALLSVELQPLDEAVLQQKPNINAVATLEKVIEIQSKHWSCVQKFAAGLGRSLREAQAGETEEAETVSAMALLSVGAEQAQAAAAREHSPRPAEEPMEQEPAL

In the case of `O=C(CCCCSc1nc(-c2ccc(-c3ccccc3)cc2)cc(=O)[nH]1)NO`, the IC50 at Histone deacetylase 5 and at Histone deacetylase 7 was > 50 µM throughout. Also, the Activity result in the test on HOS, in the test with A204 and in the test with SK-ES1 was “Dose-dependent effect” throughout. The inhibition result in test [1] is “Active”.
In the case of `O=C(/C=C/c1ccc(NC(=O)C(Cc2ccccc2)c2ccccc2)cn1)NO` (stereo not drawn), the IC50 – broadly, the concentration that inhibits the measured activity by half – on Histone deacetylase 5 worked out at 9.37 µM; on Histone deacetylase 7, 8.77 µM; in test [2] it was 1.8 µM. Also, the Activity result with HOS, in the test on A204 and with SK-ES1 was “Dose-dependent effect” in each case. In the test on MG-63, the result was inactive.
